ChEMBL document CHEMBL4311940, “Design, Synthesis, and Biological Evaluation of 4-Methyl Quinazoline Derivatives as Anticancer Agents Simultaneously Targeting Phosphoinositide 3-Kinases and Histone Deacetylases” (J Med Chem, 2019)
Active and inactive are the calls of the source. No cut-off for these calls is given here.

Assays:
HCT-116 [1] = assay: Antiproliferative activity against human HCT116 cells after 96 hrs by MTT assay; type: functional, cell-based; conditions: HCT-116, 96 h
Histone deacetylase 1 = Histone deacetylase 1 (Homo sapiens, UniProt Q13547); assay: Inhibition of recombinant C-terminal His/FLAG-tagged HDAC1 (unknown origin) expressed in baculovirus infected Sf9 insect cells using Ac-peptide as substrate preincubated for 15 mins followed by substrate addition and measured after 1 hr
Histone deacetylase 1, sequence (Q13547 whole entry, canonical isoform): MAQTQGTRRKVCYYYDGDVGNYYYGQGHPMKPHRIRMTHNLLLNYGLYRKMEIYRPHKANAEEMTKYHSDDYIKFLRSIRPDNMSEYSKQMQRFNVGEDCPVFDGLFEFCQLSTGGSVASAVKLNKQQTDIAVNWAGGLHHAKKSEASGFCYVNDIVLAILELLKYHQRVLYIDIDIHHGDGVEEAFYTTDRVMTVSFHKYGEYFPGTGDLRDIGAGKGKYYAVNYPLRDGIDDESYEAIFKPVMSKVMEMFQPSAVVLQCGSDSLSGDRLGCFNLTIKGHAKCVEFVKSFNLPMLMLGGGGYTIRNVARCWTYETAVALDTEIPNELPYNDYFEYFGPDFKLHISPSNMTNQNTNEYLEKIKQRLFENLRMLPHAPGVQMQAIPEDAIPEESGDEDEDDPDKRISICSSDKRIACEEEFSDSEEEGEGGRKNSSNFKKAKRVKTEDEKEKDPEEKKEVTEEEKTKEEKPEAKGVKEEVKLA

[2] = target: Phosphatidylinositol 4,5-bisphosphate 3-kinase catalytic subunit alpha isoform (Homo sapiens, UniProt P42336); assay: Inhibition of recombinant human PI3Kalpha using PIP2 as substrate incubated for 1 hr by kinase-glo assay
Phosphatidylinositol 4,5-bisphosphate 3-kinase catalytic subunit alpha isoform, sequence (P42336 whole entry, canonical isoform): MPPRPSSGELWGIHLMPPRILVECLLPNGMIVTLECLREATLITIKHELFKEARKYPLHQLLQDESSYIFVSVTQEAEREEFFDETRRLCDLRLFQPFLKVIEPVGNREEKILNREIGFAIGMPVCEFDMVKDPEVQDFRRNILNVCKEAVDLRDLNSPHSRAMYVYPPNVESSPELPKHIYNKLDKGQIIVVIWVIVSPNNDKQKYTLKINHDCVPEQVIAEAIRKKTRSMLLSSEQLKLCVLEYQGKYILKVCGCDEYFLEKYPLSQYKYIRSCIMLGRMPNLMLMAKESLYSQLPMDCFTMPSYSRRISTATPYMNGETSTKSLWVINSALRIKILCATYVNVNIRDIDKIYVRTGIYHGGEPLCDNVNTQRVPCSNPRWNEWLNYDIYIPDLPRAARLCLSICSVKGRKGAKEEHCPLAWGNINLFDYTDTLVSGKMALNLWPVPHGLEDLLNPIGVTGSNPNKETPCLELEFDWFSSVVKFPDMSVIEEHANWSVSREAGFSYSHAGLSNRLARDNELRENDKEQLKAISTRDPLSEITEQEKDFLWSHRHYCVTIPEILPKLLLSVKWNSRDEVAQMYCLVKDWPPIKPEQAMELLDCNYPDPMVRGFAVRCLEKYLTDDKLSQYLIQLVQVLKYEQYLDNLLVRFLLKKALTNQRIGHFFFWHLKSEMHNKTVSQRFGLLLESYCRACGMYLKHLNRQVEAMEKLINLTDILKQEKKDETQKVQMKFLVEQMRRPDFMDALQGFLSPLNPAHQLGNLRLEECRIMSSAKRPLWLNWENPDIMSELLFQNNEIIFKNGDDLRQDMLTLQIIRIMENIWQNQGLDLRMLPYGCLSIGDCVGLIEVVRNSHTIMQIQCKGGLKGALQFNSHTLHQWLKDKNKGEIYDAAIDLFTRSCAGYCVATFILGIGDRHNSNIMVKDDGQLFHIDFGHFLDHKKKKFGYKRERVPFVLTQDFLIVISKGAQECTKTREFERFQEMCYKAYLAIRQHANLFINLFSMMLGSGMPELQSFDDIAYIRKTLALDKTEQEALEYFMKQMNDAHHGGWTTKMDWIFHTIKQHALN

HCT-116 [3] = assay: Induction of apoptosis in human HCT116 cells assessed as live cells at 500 nM after 48 hrs by Annexin V-FITC/propidium iodide staining-based flow cytometric analysis (reference value: 89.6%); type: functional
HCT-116 [4] = assay: Induction of apoptosis in human HCT116 cells assessed as early apoptotic cells at 500 nM after 48 hrs by Annexin V-FITC/propidium iodide staining-based flow cytometric analysis (reference value: 1.33%); type: functional
HCT-116 [5] = assay: Induction of apoptosis in human HCT116 cells assessed as late apoptotic cells at 500 nM after 48 hrs by Annexin V-FITC/propidium iodide staining-based flow cytometric analysis (reference value: 3.87%); type: functional
HCT-116 [6] = assay: Induction of apoptosis in human HCT116 cells assessed as necrotic cells at 500 nM after 48 hrs by Annexin V-FITC/propidium iodide staining-based flow cytometric analysis (reference value: 5.23%); type: functional
HCT-116 [7] = assay: Induction of cell cycle arrest in human HCT116 cells assessed as accumulation at G2/M phase at 500 nM after 24 hrs by propidium iodide/RNase staining-based FACS analysis; type: functional
In short: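 HCT116 cells cultured overnight in 6-well plates, exposed to compound at various concentrations for 24 h; FxCycle PI/RNase staining and flow cytometry for cell cycle phase distribution.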

K562 = assay: Antiproliferative activity against human K562 cells after 96 hrs by MTT assay; type: functional, cell-based; conditions: K562, 96 h
MCF7 = assay: Antiproliferative activity against human MCF7 cells after 96 hrs by MTT assay; type: functional, cell-based; conditions: MCF7, 96 h
MDA-MB-453 = assay: Antiproliferative activity against human MDA-MB-453 cells after 96 hrs by MTT assay; type: functional, cell-based; conditions: MDA-MB-453, 96 h
HCT-8 = assay: Antiproliferative activity against human HCT8 cells after 96 hrs by MTT assay; type: functional, cell-based; conditions: HCT-8, 96 h
U-87 MG = assay: Antiproliferative activity against human U87 cells after 96 hrs by MTT assay; type: functional, cell-based, U-87MG ATCC
NCI-H460 = assay: Antiproliferative activity against human NCI-H460 cells after 96 hrs by MTT assay; type: functional, cell-based; conditions: NCI-H460, 96 h
NCI-H1299 = assay: Antiproliferative activity against human NCI-H1299 cells after 96 hrs by MTT assay; type: functional, cell-based; conditions: NCI-H1299, 96 h
Capan-2 = assay: Antiproliferative activity against human Capan2 cells after 96 hrs by MTT assay; type: functional, cell-based; conditions: Capan-2, 96 h
SW1990 = assay: Antiproliferative activity against human SW1990 cells after 96 hrs by MTT assay; type: functional, cell-based; conditions: SW1990, 96 h
DU-145 = assay: Antiproliferative activity against human DU145 cells after 96 hrs by MTT assay; type: functional, cell-based; conditions: DU-145, 96 h
HGC-27 = assay: Antiproliferative activity against human HGC27 cells after 96 hrs by MTT assay; type: functional, cell-based; conditions: HGC-27, 96 h
HepG2 = assay: Antiproliferative activity against human HepG2 cells after 96 hrs by MTT assay; type: functional, cell-based; conditions: HepG2, 96 h
Huh-7 = assay: Antiproliferative activity against human HuH7 cells after 96 hrs by MTT assay; type: functional, cell-based; conditions: Huh-7, 96 h
Bel-7402 = assay: Antiproliferative activity against human Bel7402 cells after 96 hrs by MTT assay; type: functional, cell-based; conditions: Bel-7402, 96 h

Structure (SMILES) | IC50 (HCT-116 [1]) | IC50 (Histone deacetylase 1) | IC50 [2] | other results
COc1ncc(-c2cc(OCCCCCCCC(=O)NO)c3ncnc(C)c3c2)cc1NS(=O)(=O)c1ccc(F)cc1F | 1500 nM | 1.8 nM | 0.63 nM | 
O=C(CCCCCCC(=O)Nc1ccccc1)NO [VORINOSTAT] |  |  |  | Activity (HCT-116 [3]): 87.7%; Activity (HCT-116 [4]): 2.72%; Activity (HCT-116 [5]): 5.21%; Activity (HCT-116 [6]): 4.33%; Activity (HCT-116 [7]): Active
CCN(CCOc1cc(-c2ccc(OC)nc2)cc2c(C)ncnc12)c1ncc(C(=O)NO)cn1 | 22 nM | 2.1 nM | 195 nM | 
COc1ccc(-c2cc(OCC(=O)NO)c3ncnc(C)c3c2)cn1 | > 10000 nM | 166 nM | 68 nM | 
COc1ccc(-c2nc(N3CCOCC3)c3sc(CN(C)c4ncc(C(=O)NO)cn4)cc3n2)cn1 [FIMEPINOSTAT] | 5 nM |  |  | IC50 (K562): 280 nM; IC50 (MCF7): 41 nM; IC50 (MDA-MB-453): 9 nM; IC50 (HCT-8): 5 nM; IC50 (U-87 MG): 7 nM; IC50 (NCI-H460): 150 nM; IC50 (NCI-H1299): 25 nM; IC50 (Capan-2): 7 nM; IC50 (SW1990): 180 nM; IC50 (DU-145): 560 nM; IC50 (HGC-27): 41 nM; IC50 (HepG2): 15 nM; IC50 (Huh-7): 560 nM; IC50 (Bel-7402): 13 nM
COc1ncc(-c2cc(OCCCCCC(=O)NO)c3ncnc(C)c3c2)cc1NS(C)(=O)=O | > 10000 nM | 42 nM | 5.1 nM | 
COc1ncc(-c2cc(OCCN(C)c3ncc(C(=O)NO)cn3)c3ncnc(C)c3c2)cc1F | 30 nM | 1.3 nM | 73 nM | 
COc1ncc(-c2cc(OCCCN(C)c3ncc(C(=O)NO)cn3)c3ncnc(C)c3c2)cc1F | 82 nM | 2.4 nM | 94 nM | 
COc1ncc(-c2cc(OCCN(c3ncc(C(=O)NO)cn3)C(C)C)c3ncnc(C)c3c2)cc1F | 96 nM | 2 nM | 43 nM | 
COc1ncc(-c2cc(OCCCCCCCCC(=O)NO)c3ncnc(C)c3c2)cc1NS(=O)(=O)c1ccc(F)cc1F | 4000 nM | 8.9 nM | 0.9 nM | 
COc1ccc(-c2cc(OCCCC(=O)NO)c3ncnc(C)c3c2)cn1 | > 10000 nM | 91 nM | 73 nM | 
COc1ncc(-c2cc(OCCCCCC(=O)NO)c3ncnc(C)c3c2)cc1F | 1200 nM | 37 nM | 30 nM | 
COc1ccc(-c2cc(OCCCCCC(=O)NO)c3ncnc(C)c3c2)cn1 | 540 nM | 30 nM | 58 nM | 
COc1ncc(-c2cc(OCCCCN(C)c3ncc(C(=O)NO)cn3)c3ncnc(C)c3c2)cc1F | 250 nM | 3.3 nM | 48 nM | 
COc1ncc(-c2cc(OCCCN(C)c3ncc(C(=O)NO)cn3)c3ncnc(C)c3c2)cc1NS(=O)(=O)c1ccc(F)cc1F | 2900 nM | 11 nM | 1.1 nM | 
COc1ncc(-c2cc(OCCCC(=O)NO)c3ncnc(C)c3c2)cc1NS(=O)(=O)c1ccc(F)cc1F | > 10000 nM | 37 nM | 1.3 nM | 
COc1ccc(-c2cc(OCCCCCCCCC(=O)NO)c3ncnc(C)c3c2)cn1 | 760 nM | 3 nM | 162 nM | 
COc1ncc(-c2cc(OCCCCCCC(=O)NO)c3ncnc(C)c3c2)cc1NS(C)(=O)=O | 37000 nM | 1.3 nM | 2.3 nM | 
